Reference: ChEMBL document CHEMBL2203171, “The use of small molecule probes to study spatially separated stimulus-induced signaling pathways” (Bioorg Med Chem Lett, 2012)
Active and inactive are the calls of the source. The rule behind the calls is not given here.

Columns and labels:
Format in all cases: cell-based
[1] = biological target: T1, Inhibitor of nuclear factor kappa-B kinase subunit beta (Mus musculus) (UniProt O88351); experiment: Inhibition of IKKbeta in C57BL/6 mouse BMDM cells assessed as inhibition of LPS-induced IkappaBalpha degradation at 50 uM up to 90 mins by Western blot analysis
T1 sequence (whole entry): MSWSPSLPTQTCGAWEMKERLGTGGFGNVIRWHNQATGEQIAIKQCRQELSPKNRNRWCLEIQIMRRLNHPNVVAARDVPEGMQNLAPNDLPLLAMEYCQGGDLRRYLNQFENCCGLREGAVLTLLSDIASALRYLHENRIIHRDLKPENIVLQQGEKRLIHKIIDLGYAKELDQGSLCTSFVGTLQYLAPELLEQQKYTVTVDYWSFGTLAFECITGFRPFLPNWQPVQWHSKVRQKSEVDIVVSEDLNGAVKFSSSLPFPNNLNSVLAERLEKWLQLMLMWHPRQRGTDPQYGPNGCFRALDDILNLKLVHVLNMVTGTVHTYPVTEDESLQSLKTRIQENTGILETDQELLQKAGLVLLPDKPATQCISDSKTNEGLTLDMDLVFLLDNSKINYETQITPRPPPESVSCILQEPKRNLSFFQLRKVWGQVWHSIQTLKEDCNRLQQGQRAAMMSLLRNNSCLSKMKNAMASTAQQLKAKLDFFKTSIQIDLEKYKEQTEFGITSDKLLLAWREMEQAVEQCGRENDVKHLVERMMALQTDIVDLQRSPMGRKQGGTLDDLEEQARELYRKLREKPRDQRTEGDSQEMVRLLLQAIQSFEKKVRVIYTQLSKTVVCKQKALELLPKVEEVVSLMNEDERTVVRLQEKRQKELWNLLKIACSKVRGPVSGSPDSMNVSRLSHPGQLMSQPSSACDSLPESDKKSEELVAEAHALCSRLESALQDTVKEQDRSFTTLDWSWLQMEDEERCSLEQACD

[2] = biological target: Toll-like receptor 2 (Mus musculus) (UniProt Q9QUN7); experiment: Inhibition of MyD88 recruitment to TLR2 in C57BL/6 mouse BMDM cells assessed as inhibition of HKSA-induced IkappaBalpha phosphorylation up to 90 mins by Western blot analysis
Chain of Toll-like receptor 2 (Mus musculus) (Q9QUN7 whole entry): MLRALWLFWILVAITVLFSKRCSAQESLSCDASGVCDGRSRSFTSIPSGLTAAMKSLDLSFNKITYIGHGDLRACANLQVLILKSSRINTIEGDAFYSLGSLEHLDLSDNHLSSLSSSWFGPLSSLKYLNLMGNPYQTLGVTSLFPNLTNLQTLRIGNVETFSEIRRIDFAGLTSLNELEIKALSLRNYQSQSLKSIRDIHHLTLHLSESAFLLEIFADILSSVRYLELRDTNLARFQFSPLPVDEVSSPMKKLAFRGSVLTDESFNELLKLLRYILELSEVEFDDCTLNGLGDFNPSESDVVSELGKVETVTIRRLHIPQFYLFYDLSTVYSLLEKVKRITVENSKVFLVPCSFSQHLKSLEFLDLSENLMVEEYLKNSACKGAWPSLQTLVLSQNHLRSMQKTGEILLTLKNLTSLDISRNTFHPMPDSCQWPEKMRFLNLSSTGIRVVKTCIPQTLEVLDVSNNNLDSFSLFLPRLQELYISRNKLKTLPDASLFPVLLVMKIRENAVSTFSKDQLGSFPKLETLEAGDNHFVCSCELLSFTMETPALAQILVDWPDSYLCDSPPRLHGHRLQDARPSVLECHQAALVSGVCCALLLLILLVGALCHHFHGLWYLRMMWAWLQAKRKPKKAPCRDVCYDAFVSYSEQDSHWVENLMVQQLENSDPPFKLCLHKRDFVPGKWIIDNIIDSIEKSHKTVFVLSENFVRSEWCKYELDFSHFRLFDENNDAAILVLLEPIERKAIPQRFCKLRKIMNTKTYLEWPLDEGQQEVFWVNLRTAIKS
How it was run: (§1)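 Bone marrow macrophages from C57BL/6 mice, grown in 70% growth medium (DMEM, 10% FBS) plus 30% L929-conditioned medium and given fresh medium 12-14 h before stimulation. Stimuli: IL-1 40 ng/ml, HKSA ~10^8 cfu/ml, pI:pC 50 μg/ml or CpG 10 μg/ml, ± compound at 10 μM (final) added from a 200x DMSO stock. IκBα and p38 profiled by immunoblot. Three independent experiments, quantitated and normalized.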

[3] = biological target: T2, Toll-like receptor 3 (Mus musculus) (UniProt Q99MB1); experiment: Inhibition of TRIF recruitment to TLR3 in C57BL/6 mouse BMDM cells assessed as inhibition of pI:pC-induced IkappaBalpha degradation up to 90 mins by Western blot analysis; how it was run: as §1
T2 sequence (whole entry): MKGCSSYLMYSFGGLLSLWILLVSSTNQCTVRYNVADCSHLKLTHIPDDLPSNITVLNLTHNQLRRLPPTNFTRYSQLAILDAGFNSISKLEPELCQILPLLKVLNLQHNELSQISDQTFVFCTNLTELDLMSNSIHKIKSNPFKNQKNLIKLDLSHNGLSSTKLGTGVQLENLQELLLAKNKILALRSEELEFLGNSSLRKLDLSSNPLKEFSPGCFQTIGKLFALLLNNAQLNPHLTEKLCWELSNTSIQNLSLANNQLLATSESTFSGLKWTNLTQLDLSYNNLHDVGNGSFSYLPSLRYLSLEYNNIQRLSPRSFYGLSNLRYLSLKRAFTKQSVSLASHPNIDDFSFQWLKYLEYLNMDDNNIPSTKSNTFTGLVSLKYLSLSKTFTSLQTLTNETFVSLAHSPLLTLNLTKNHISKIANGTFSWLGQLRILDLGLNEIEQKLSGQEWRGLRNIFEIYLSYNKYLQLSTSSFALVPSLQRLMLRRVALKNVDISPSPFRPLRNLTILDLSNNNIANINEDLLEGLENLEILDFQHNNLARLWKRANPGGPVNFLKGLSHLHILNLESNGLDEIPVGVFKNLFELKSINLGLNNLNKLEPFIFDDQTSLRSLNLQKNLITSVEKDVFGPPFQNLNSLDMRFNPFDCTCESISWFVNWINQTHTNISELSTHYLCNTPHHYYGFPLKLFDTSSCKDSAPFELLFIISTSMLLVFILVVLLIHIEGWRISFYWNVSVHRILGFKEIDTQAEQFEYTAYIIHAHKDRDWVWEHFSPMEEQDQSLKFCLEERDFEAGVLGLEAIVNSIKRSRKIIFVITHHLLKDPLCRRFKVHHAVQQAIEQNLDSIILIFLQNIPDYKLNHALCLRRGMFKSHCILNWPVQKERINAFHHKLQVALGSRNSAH

inhibition (active/not active) [1]	inhibition [2]	inhibition [3]	SMILES
inactive	Active	Active	O=C(CCCCCN1C(=O)CCC1=O)Oc1ccc2cc(C(C(=O)NCc3ccccc3)N(C(=O)Cc3ccc4c(c3)OCO4)C3CC3)ccc2c1 (centres undefined)
Active	Active	Active	O=C(CCCCCCCC(=O)ON1C(=O)CCC1=O)Oc1ccc2cc(C(C(=O)NCc3ccccc3)N(C(=O)Cc3ccc4c(c3)OCO4)C3CC3)ccc2c1 (centres undefined)
Active	Active	Active	O=C(CCCCCN1C(=O)C=CC1=O)Oc1ccc2cc(C(C(=O)NCc3ccccc3)N(C(=O)Cc3ccc4c(c3)OCO4)C3CC3)ccc2c1 (centres undefined)
